Laboratory results as given in the RNAGym collection of RNA variant scans (doi:10.1126/science.aae0568).
This sample holds only a part of the variants without activity.

B1: tRNA (parent)
chain: GUUCCGUUGGCGUAAUGGUAACGCGUCUCCCUCCUAAGGAGAAGACUGCGGGUUCGAGUCCCGUACGGAACG

Variants of: B1
Experiment: yeast fitness relative to wild type (ratio to wild type); higher = fitter; tRNA-Arg(CCU), competitive growth, 37 C, YPD
Method in brief: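 Variants of the tRNA-Arg(CCU) gene were chemically synthesised with a 3% per-site mutation rate across 69 sites and placed at the native genomic locus in Saccharomyces cerevisiae. Six parallel replicates of the pooled strains were competed in YPD at 37°C for 24 hours, and gene amplicons from the start and end populations were read by 100-nucleotide paired-end sequencing. Darwinian fitness relative to wild type was derived from changes in genotype frequencies. Genotypes required ≥ 100 starting reads, and estimates < 0.5 were set to 0.5.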

Variant | yeast fitness
GUUCCGUUGGCGUAAUGGUAACGCGUCUCCCUCCUUAGAAGAAGACUGCGGGUUCGAGUCCCGUACGGAACG | 0.657
GUUCCGUUGGCGUAAUGGUAACGCGUCUCCCUCCUUAGGAGAAGACUGCGGGUUCGAGUCCAGUACGGAACG | 0.611
GUUCCGUUGGCGUAAUGGUAACGCGUCUCCCUCCUUAGGAGAAGACUGCGGGUUCGAGUCCUGUACGGAACG | 0.645
GUUCCGUUGGCGUAAUGGUAACGCGUCUCCCUCCUACGGAGAAGAGUGCGGGUUCGAGUCCUGUACGGUACG | 0.673
GUUCCGUUGGCGUAAUGGUAACGCGUCUCCCUCCUACGGAGACGACUGCGGGUUCGAGUCCCGUCCGGAACG | 0.612
GUUCCGUUGGCGUAAUGGUAACGCGUCUCCCUCCUACGGAGAAGACUGCGGGUUCGAGUUCCGUACGGACCG | 0.546
GUUCCGUUGGCGUAAUGGUAACGCGUCUCCCUCCUACGGAGAAGACUGCGGGUUCGUGCCCCGUACGGAACG | ≤ 0.5
GUUCCGUUGGCGUAAUGGUAACGCGUCUCCCUCCUACGGAGAAGUCUGCGGGUUCGAGUCUCGUACGGAACG | 0.545
GUUCCGUUGGCGUAAUGGUAACGCGUCUCCCUCCUACGGAGAAGACUGCGGGUUCGAGUCCCGUACGGCACG | 0.865
GUUCCGUUGGCGUAAUGGUAACGCGUCUCCCUCCUACGGAGAAGACUGCGGGUUCGAGUCCCGUACGGUACG | 1.03
GUUCCGUUGGCGUAAUGGUAACGCGUCUCCCUCCUUAGGAGAAGACUGCGGGUUCGACUCCCGUUCGGAACG | ≤ 0.5
GUUCCGUUGGCGUAAUGGUAACGCGUCUCCCUCCUUAGGAGAAGACUGCGGGUUCGAGUCCCGUACGAAACG | 0.642
GUUCCGUUGGCGUAAUGGUAACGCGUCUCCCUCCUUAGGAGAAGACUGCGGGUUCGAGUCCCGUACGCAACG | 0.698
GUUCCGUUGGCGUAAUGGUAACGCGUCUCCCUCCUACGGAGAAGACUGCGGGUUGGAGUCCCGUACGGCACG | ≤ 0.5
GUUCCGUUGGCGUAAUGGUAACGCGUCUCCCUCCUUAGGAGAAGACUGCAGGUUCGAGUCUCGUACGGAACG | ≤ 0.5
GUUCCGUUGGCGUAAUGGUAACGCGUCUCCCUCCUACGGAGACGACUGCGGGUUCGAGUCCCGUACGGAUCG | 0.622
GUUCCGUUGGCGUAAUGGUAACGCGUCUCCCUCCUACGGAGCAGAAUGCGGGUUCGAGUCCCGUACGGACCG | ≤ 0.5
GUUCCGUUGGCGUAAUGGUAACGCGUCUCCCUCCUACGGAGGAAACUGCGGGUUCGAGUCCCGUACAGAACG | ≤ 0.5
GUUCCGUUGGCGUAAUGGUAACGCGUCUCCCUCCUUAAGAGAAGACUGCGGGUUCGAGUCCCGUACGGAACG | 0.617

Variant | yeast fitness
GUUCCGUUGGCGUAAUGGUAACGCGUCUCCCUCCUACGGAGAAGACUGCGGGUUGGAGUCCCGUACGGAACG | 0.607
GUUCCGUUGGCGUAAUGGUAACGCGUCUCCCUCCUUAGGAGAAGACUGCGGGUUCGAGUCCCGAACGGAACG | 0.535
GUUCCGUUGGCGUAAUGGUAACGCGUCUCCCUCCUACGGAGCAGACUGCGGGUUCGAGUCCCGUACGGUACG | 0.749
GUUCCGUUGGCGUAAUGGUAACGCGUCUCCCUCCUUAGGAGAAGACUACGGGUUCGAGUCCCGUACGGAACG | 0.657
GUUCCGUUGGCGUAAUGGUAACGCGUCUCCCUCCUACGGAGAAGACUGCGGGUUCGAGUCUCGUACGGAACG | 0.681
GUUCCGUUGGCGUAAUGGUAACGCGUCUCCCUCCUACGGAGAAGACUGCGGGUUCGAGUCGCGUACGGAACG | 0.584
GUUCCGUUGGCGUAAUGGUAACGCGUCUCCCUCCUACGGAGAAGAUUGCGGGUUCGAGUCCCGUCCGAAACG | ≤ 0.5
GUUCCGUUGGCGUAAUGGUAACGCGUCUCCCUCCUACGGAGAAGAGUGGGGGUUCGAGUCCCGUACGGAACG | 0.568
GUUCCGUUGGCGUAAUGGUAACGCGUCUCCCUCCUACGGAGAAGACUGAGGGUUCGAGUCCCGUACGGAACG | 0.651
GUUCCGUUGGCGUAAUGGUAACGCGUCUCCCUCCUACGGAGAAGACUGCGGGUUCGCGUCCCGUACGGAACG | 0.543
GUUCCGUUGGCGUAAUGGUAACGCGUCUCCCUCCUACGGAGAAGACUGCGGGUUCGGGUCCCGUACGGAACG | 0.665
GUUCCGUUGGCGUAAUGGUAACGCGUCUCCCUCCUACGGAGAAGAGUGCGGGUUCGAGUCCUGUACGGAACG | 0.872
GUUCCGUUGGCGUAAUGGUAACGCGUCUCCCUCCUACGGAGAAGUCUGCGGGUUCGAGUCCCGUACGCAACG | ≤ 0.5
GUUCCGUUGGCGUAAUGGUAACGCGUCUCCCUCCUACGGAGAUGACUGCGGGUUCGAGUCCCAUACGGAACG | 0.666
GUUCCGUUGGCGUAAUGGUAACGCGUCUCCCUCCUACGGAGAAGAUUGCGGGUUCGAGUCCCGUCCGGAACG | 0.638
GUUCCGUUGGCGUAAUGGUAACGCGUCUCCCUCCUACGGAGAAGACUGGGGGUUCGCGUCCCGUACGGAACG | ≤ 0.5
GUUCCGUUGGCGUAAUGGUAACGCGUCUCCCUCCUACGGAGAAGUCUGCGGGUUCGAGUCCCGUACGGAACG | 0.695
GUUCCGUUGGCGUAAUGGUAACGCGUCUCCCUCCUUAGGAGAAGACUGCGGGUUCGAGUCCUGUUCGGAACG | 0.519
GUUCCGUUGGCGUAAUGGUAACGCGUCUCCCUCCUACGGAGAAGACUGCGGGUUCGUGUCCCGUUCGGAACG | 0.637
